From the RNAGym collection of RNA variant scans (doi:10.1126/science.aae0568)
This sample holds only a part of the variants without activity.

B1: tRNA (parent)
chain: GUUCCGUUGGCGUAAUGGUAACGCGUCUCCCUCCUAAGGAGAAGACUGCGGGUUCGAGUCCCGUACGGAACG

Variants of: B1
Assay: yeast fitness relative to wild type (ratio to wild type); higher = fitter; tRNA-Arg(CCU), competitive growth, 37 C, YPD
Procedure, shortened: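 The tRNA-Arg(CCU) gene variants were made by chemical synthesis with a 3% per-site mutation rate at 69 sites and inserted at the native genomic locus of Saccharomyces cerevisiae. After pooling, the strains were competed in YPD at 37°C for 24 hours in six parallel replicates. Gene amplicons from the start population and each end population were read by 100-nucleotide paired-end sequencing, and Darwinian fitness relative to wild type was taken from genotype frequency changes. Genotypes needed ≥ 100 starting reads, and estimates < 0.5 were set to 0.5.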

Point of comparison: C4U A36C C61A, yeast fitness 0.705. Against it:
- C4U G6A A40G A43G C49U — lower, ≤ 0.5
- C4U G12A G39C G44A A57U — lower, ≤ 0.5
- C4U A37C G63A — lower, 0.593
- C4U A14U C46U — lower, 0.577
- C4U G23C G51A A69G — lower, 0.586
- C4U A45C G51A — lower, 0.501
- C4U G25A A57U U59A — lower, ≤ 0.5
- C4G U26A C27U A43G C55U C66U — lower, ≤ 0.5
- C4U C34G A37C — lower, 0.539
- C4U A43G — higher, 1
- C4U C33A G48C — lower, ≤ 0.5
- C4U G67U — higher, 0.782
- C4U U64C — higher, 0.962
- C4U C49A — higher, 0.787
- C4U C49U — higher, 0.989
- C4U U7G C34G G51A — lower, ≤ 0.5
- C4U G9A — higher, 0.927
- C4U G9C — lower, 0.688
- C4U C22G G48A C60G — lower, ≤ 0.5
- C4G G50C — lower, 0.679
- C4U C22A A40C — lower, ≤ 0.5
- C4G U7G G9A A20G C22A G41A — lower, ≤ 0.5
- C4G U26A U47G U54C — lower, ≤ 0.5
- C4U C24U C27A C60G G67C — lower, ≤ 0.5
- C4U G25A C34G G52U — lower, ≤ 0.5
- C4G U7C C33G G52A — lower, 0.652
- C4U C22G G67U — lower, 0.638
- C4U A42U — higher, 0.944
- C4U C27U U47C — higher, 0.734
- C4U U8C G17C C49A — lower, ≤ 0.5
- C4U A37G G39C C61U — lower, ≤ 0.5
- C4U G12C C49G — lower, 0.533
- C4U G9A C24G A37C A57U — lower, 0.543
- C4U A36C U59A — lower, ≤ 0.5
- C4U G17A A57U — lower, ≤ 0.5
- C4U G17C C49G G50C — lower, 0.652
- C4U G23C A36C — lower, 0.597
- C4U C11U C33U C62A — lower, ≤ 0.5
- C4U A36U A40C A65C — lower, ≤ 0.5
- C4G U16C C29G A36U A70G — lower, ≤ 0.5
- C4U U8A C33U A36U A65C — lower, ≤ 0.5
- C4U A36U A45C C61G A70C — higher, 0.852
- C4U A20G C55U A65G — lower, ≤ 0.5
- C4G U7G C31U — lower, 0.56
- C4U C30A G63A — higher, 0.828
- C4G G68C — higher, 0.971
- C4G G68U — higher, 0.865
- C4U U13A A14U C29U A37G — lower, 0.581
- C4U U19A C30G A36C U47C — lower, ≤ 0.5
- C4G U8C — higher, 0.89
- C4U U7A — higher, 0.743
- C4U U13A A14U C29U A37G U59C G68C — lower, ≤ 0.5
- C4U C30A C61U — higher, 0.812
- C4U A37U A70U — lower, 0.676
- C4U C29A — lower, 0.691
- C4U A21G C49U — higher, 1.01
- C4U C27U U54A — lower, ≤ 0.5
- C4U G12A G67A — lower, 0.674
- C4U A40G A43U C55G — lower, 0.584
- C5A A14G C31U C34U C60G G63A — lower, ≤ 0.5
- C4U U35C — higher, 0.715
- C4U U35A — lower, 0.659
- C4U G23C A36C C66U — lower, ≤ 0.5
- C4U A21G A70U — higher, 0.78
- C4U C11U A15G C34U U54C C55U — lower, 0.501
- C4U C11U C30G G68C — lower, 0.593
- C4U A15G C33A U59C C60U — lower, ≤ 0.5
- C4U U16A A40C C55U C61A C66A — lower, 0.528
- C4G U7G C55G — lower, ≤ 0.5
- C4G G56A C66G — lower, ≤ 0.5
- C4G U8G U35C U53G — lower, ≤ 0.5
- C4U G6A G9A U13C U28C — lower, ≤ 0.5
- C4G U16C C31U A42G — lower, ≤ 0.5
- C4U U8A G48A C55U — lower, ≤ 0.5
- C4U U19C A36G G39A G67A — lower, ≤ 0.5
- C4U G12A U19C U26A — lower, ≤ 0.5
- C4U U16G C66G — lower, ≤ 0.5
- C4U C34G G41C G56C G58A G63C A65U — lower, ≤ 0.5
- C4U C11A A37C C66A — lower, 0.535
- C4G G41U C61A C66U — lower, ≤ 0.5
- C4U A14G A36C C46G C61G — lower, 0.544
- C4G U7C C27A A70U — lower, ≤ 0.5
- C4U C22U C33U — lower, 0.565
- C4U A57U — lower, 0.635
- C4G U26A U32C — lower, 0.565
- C4U A20U U53C C61U — lower, 0.627
- C4U U26G C62G — lower, ≤ 0.5
- C4U A15G C22U G44C — lower, ≤ 0.5
- C4U G18C A57C — lower, 0.639
- C4U U8C A36G A40C G44C — lower, ≤ 0.5
- C4U G17A — higher, 0.973
- C4G U26A A57G — lower, ≤ 0.5
- C4G U32C A70U — higher, 0.742
- C4U C24A U59G C62U A70G — lower, ≤ 0.5
- C4U C22U C55G — lower, ≤ 0.5
- C4U C22U C55U — lower, 0.544
- C4U G58C A69U — higher, 0.785
- C4G U19C C29A C33G A45C — lower, ≤ 0.5
- C4U G39C C46G C49G — lower, ≤ 0.5
- C4G U16C G41C C62U — lower, ≤ 0.5
- C4G G56A — higher, 0.927
- C4U A14G C34G — lower, ≤ 0.5
- C4U C11G G51A U59A C62G — lower, ≤ 0.5
- C4U C5A C66U — lower, 0.61
- C5A A14U A21C C61U — lower, ≤ 0.5
- C4U C5U C31G A45G — lower, ≤ 0.5
- C4U C46G — higher, 0.981
- C4U C5G C29G C31G A37C — lower, 0.627
- C4U G9C A69C — lower, 0.594
- C4U C29U G48A — lower, 0.662
- C4U C24U A36C C61G — lower, ≤ 0.5
- C4U U16C A36U C49U G58C C66U — lower, ≤ 0.5
- C4U A40U G58C — higher, 0.734
- C4G U8C C22G A42C — lower, ≤ 0.5
- C4U G23C A40U A42G G58C — lower, ≤ 0.5
- C4G U59C — higher, 0.771
- C4U U8A U13C U35C C46A — lower, ≤ 0.5
- C4U C34G U35A A42U — lower, ≤ 0.5
- C4U G12A A20G C22U U35A A45C — lower, ≤ 0.5
- C4G G48A — higher, 0.876
- C4U C30U C34U — lower, ≤ 0.5
- C4U A20G A45U C49U C61U C62G A69C — lower, ≤ 0.5
- C4U A20C C55A — higher, 0.721
- C4U A20C C22U U47G G67A A69U — lower, ≤ 0.5
- C4G U7A U19C A20C C55A G68C — lower, ≤ 0.5
- C4U U7C G23A A40U A42C C60A — lower, ≤ 0.5
- C4U G10A A14U C46U — lower, ≤ 0.5
- C4U C34G A69C — lower, 0.664
- C4U G6A — higher, 0.901
- C4U C24A A69U — lower, 0.601
- C4U C29A G58A C61G A70U — lower, 0.548
- C4U A36U A40C — lower, 0.64
- C5A A14U C31G G63A — lower, ≤ 0.5
- C4G U26A C27U A43G C55U C62U — lower, 0.589
- C4U G6A U13C U28C — lower, 0.616
- C4U C11U C24A U47G — lower, 0.557
- C4U A36G C61U — higher, 0.73
- C4U C5G C66U — lower, 0.564
- C4U C22A A40C C55G A57C A69U — lower, ≤ 0.5
- C4G U8C C31G C33G G58C C60U A70C — lower, ≤ 0.5
- C4U U26A A45C — lower, 0.53
- C4U A14U G50C G51C G56A — lower, ≤ 0.5
- C4U G18C C31U — lower, ≤ 0.5
- C4U U8A U32G U35A C62U A69C — lower, ≤ 0.5
- C4U A20U C22G — lower, 0.54
- C4U U26C G44A G52A C66U — lower, ≤ 0.5
- C4U A37U A43U — lower, ≤ 0.5
- C4U G25A G67C — lower, 0.58
- C4U A14G — higher, 0.856
- C4U G10A U28A — lower, ≤ 0.5
- C4U G9A C49U G50A — lower, 0.644
- C4G G58C C66U — higher, 0.73
- C4U A65G — higher, 0.877
- C4U A65C — higher, 0.873
- C4U G52A G63C — lower, 0.595
- C4G U13A G18A G52A C55G — lower, ≤ 0.5
- C4U C46G G63C C66A — lower, ≤ 0.5
- C4U C5G C29G C31G A37C U54A — lower, ≤ 0.5
- C4U C31G A45C C49A — lower, ≤ 0.5
- C4U U7A A37C A40C G51A C55A G58A — lower, ≤ 0.5
- C4U C24A U26A — lower, ≤ 0.5
- C4U U16A A20U U35C G39C A42C C55G A70G — lower, ≤ 0.5
- C4U C11U G67A A69C — lower, ≤ 0.5
- C4U C5G C29G C31G A37U C66A — lower, ≤ 0.5
- C4G U8C U16A A21C C24G A37U C55U C62U A69U — lower, ≤ 0.5
- C4U C11G A20G C34U — lower, ≤ 0.5
